Laboratory results reported in ChEMBL document CHEMBL3124843, “Synthesis, cytostatic, antimicrobial, and anti-HCV activity of 6-substituted 7-(het)aryl-7-deazapurine ribonucleosides” (J Med Chem, 2014).
Activity calls are given as the source filed them. How the calls were made is not given here.

Experiments:
CCRF-CEM [1] = test: Inhibition of RNA synthesis in human CCRF-CEM cells assessed as BrU-positive cells at IC50 after 24 hrs by propidium iodide staining-based flow cytometric analysis (reference value: 43.3%); type: functional; set-up: scale not given: the % may be the effect or the level left
CCRF-CEM [2] = test: Cell cycle arrest in human CCRF-CEM cells assessed as accumulation at sub-G1 phase at IC50 after 24 hrs by propidium iodide staining-based flow cytometric analysis (reference value: 9.6%); type: functional
[3] = Cytotoxicity against human HuH7 cells infected with Hepatitis C virus subtype 2a; type: cell-based, Huh-7
Hepatitis C virus [4] = test: Antiviral activity against Hepatitis C virus subtype 2a infected in human HuH7 cells; type: functional, organism-based, Hepacivirus hominis; conditions: genotype 2a, Huh-7
[5] = Cytotoxicity against human HuH7 cells infected with Hepatitis C virus subtype 1b; type: cell-based, Huh-7
Hepatitis C virus [6] = test: Antiviral activity against Hepatitis C virus subtype 1b infected in human HuH7 cells; type: functional, organism-based, Hepacivirus hominis; conditions: genotype 1b, Huh-7
Candida tropicalis = test: Antifungal activity against Candida tropicalis after 48 hrs; type: functional, organism-based
Pichia kudriavzevii = test: Antifungal activity against Candida crusei after 48 hrs; type: functional, organism-based
Candida parapsilosis = test: Antifungal activity against Candida parapsilosis after 48 hrs; type: functional, organism-based
Candida albicans = test: Antifungal activity against Candida albicans after 48 hrs; type: functional, organism-based
Pseudomonas aeruginosa [7] = test: Antibacterial activity against multi-resistant Pseudomonas aeruginosa A/16575 after 24 hrs; type: functional, organism-based
Escherichia coli [8] = test: Antibacterial activity against multi-resistant Escherichia coli C/16702 after 24 hrs; type: functional, organism-based
[9] = tested on: Staphylococcus haemolyticus; test: Antibacterial activity against methicillin-resistant Staphylococcus haemolyticus A/16568 after 24 hrs; type: functional, organism-based
Staphylococcus aureus [10] = test: Antibacterial activity against methicillin-resistant Staphylococcus aureus MRSA 4591 after 24 hrs; type: functional, organism-based
Pseudomonas aeruginosa [11] = test: Antibacterial activity against Pseudomonas aeruginosa CCM 3955 after 24 hrs; type: functional, organism-based
Escherichia coli [12] = test: Antibacterial activity against Escherichia coli CCM 3954 after 24 hrs; type: functional, organism-based
Staphylococcus aureus [13] = test: Antibacterial activity against Staphylococcus aureus CCM 3953 after 24 hrs; type: functional, organism-based
Enterococcus faecalis = test: Antibacterial activity against Enterococcus faecalis CCM 4224 after 24 hrs; type: functional, organism-based
[14] = Antiproliferative activity against human HeLaS3 cells after 72 hrs by XTT assay; type: functional, cell-based; conditions: HeLa S3, 72 h
Summary of the method: (§1)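 Antiproliferative test on HL-60 promyelocytic leukemia and HeLa S3 cervical carcinoma cells growing in liquid suspension.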

HL-60 = test: Antiproliferative activity against human HL60 cells after 72 hrs by XTT assay; type: functional, cell-based; conditions: HL-60, 72 h; summary of the method: as §1
HepG2 = test: Antiproliferative activity against human HepG2 cells after 72 hrs by XTT assay; type: functional, cell-based; conditions: HepG2, 72 h
MRC5 = test: Cytostatic activity against human MRC5 cells after 72 hrs by MTT assay; type: ADME, cell-based; conditions: MRC5, 72 h
Summary of the method: (§2)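 IC50 is the concentration that cuts cell growth by 50%, read by quantitative metabolic MTT staining after a 3-day treatment. The resistant sublines were made by raising the concentration of the cytotoxic drug step by step. CEM-DNR-bulk (daunorubicin-selected) stably overexpresses mrp-1. K562-TAX (paclitaxel-selected) expresses only mdr-1. HCT116p53−/− carries null p53 alleles. BJ and MRC-5 are nonmalignant fibroblasts.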

BJ = test: Cytostatic activity against human BJ cells after 72 hrs by MTT assay; type: ADME, cell-based; summary of the method: as §2
HCT-116 [15] = test: Cytostatic activity against p53-deficient human HCT116 cells after 72 hrs by MTT assay; type: functional, cell-based; conditions: HCT-116, 72 h; summary of the method: as §2
HCT-116 [16] = test: Cytostatic activity against human HCT116 cells after 72 hrs by MTT assay; type: functional, cell-based; conditions: HCT-116, 72 h; summary of the method: as §2
A549 = test: Cytostatic activity against human A549 cells after 72 hrs by MTT assay; type: functional, cell-based; conditions: A549, 72 h; summary of the method: as §2
K562 [17] = test: Cytostatic activity against paclitaxel-resistant human K562 cells after 72 hrs by MTT assay; type: functional, cell-based; conditions: K562, 72 h; summary of the method: as §2
K562 [18] = test: Cytostatic activity against human K562 cells after 72 hrs by MTT assay; type: functional, cell-based; conditions: K562, 72 h; summary of the method: as §2
[19] = Cytostatic activity against human CEM-DNR-bulk cells after 72 hrs by MTT assay; type: functional, cell-based; summary of the method: as §2
CCRF-CEM [20] = test: Cytostatic activity against human CCRF-CEM cells after 72 hrs by MTT assay; type: functional, cell-based; summary of the method: as §2
CCRF-CEM [21] = test: Mitotic arrest in human CCRF-CEM cells assessed as pH3Ser10-positive cells at IC50 after 24 hrs by propidium iodide staining-based flow cytometric analysis (reference value: 1.4%); type: functional

Row | SMILES | CC50 [3] [µM] | EC50 (Hepatitis C virus [4]) [µM] | CC50 [5] [µM] | EC50 (Hepatitis C virus [6]) [µM] | Activity (Candida tropicalis) | Activity (Pichia kudriavzevii) | Activity (Candida parapsilosis) | Activity (Candida albicans) | Activity (Pseudomonas aeruginosa [7]) | Activity (Escherichia coli [8]) | Activity [9] | Activity (Staphylococcus aureus [10]) | Activity (Pseudomonas aeruginosa [11]) | Activity (Escherichia coli [12]) | Activity (Staphylococcus aureus [13]) | Activity (Enterococcus faecalis) | IC50 [14] [µM] | IC50 (HL-60) [µM] | IC50 (HepG2) [µM] | IC50 (MRC5) [µM] | other results
1 | COc1ncnc2c1c(-c1ccsc1)cn2[C@@H]1O[C@H](CO)[C@@H](O)[C@H]1O | > 44 | > 44 | > 44 | 0.55 | inactive | inactive | inactive | inactive | inactive | inactive | inactive | inactive | inactive | inactive | inactive | inactive | 3.35 | 0.13 | 0.43 | 75.3 | Activity (CCRF-CEM [1]): 0.5%; Activity (CCRF-CEM [2]): 75%; IC50 (BJ): 64.3 µM; IC50 (HCT-116 [15]): 0.14 µM; IC50 (HCT-116 [16]): 0.12 µM; IC50 (A549): 5.17 µM; IC50 (K562 [17]): 3.45 µM; IC50 (K562 [18]): 0.09 µM; IC50 [19]: 7.64 µM; IC50 (CCRF-CEM [20]): 2.57 µM; Activity (CCRF-CEM [21]): 2.9%
2 | COc1ncnc2c1c(-c1ccco1)cn2[C@@H]1O[C@H](CO)[C@@H](O)[C@H]1O | > 44 | 0.03 | > 44 | 0.02 | inactive | inactive | inactive | inactive | inactive | inactive | inactive | inactive | inactive | inactive | inactive | inactive | 1.02 | 0.1 | 0.3 | 1.7 | Activity (CCRF-CEM [2]): 6.8%; IC50 (BJ): 0.43 µM; IC50 (HCT-116 [15]): 0.04 µM; IC50 (HCT-116 [16]): 0.04 µM; IC50 (A549): 0.03 µM; IC50 (K562 [17]): 0.38 µM; IC50 (K562 [18]): 0.06 µM; IC50 [19]: 0.16 µM; IC50 (CCRF-CEM [20]): 0.02 µM; Activity (CCRF-CEM [21]): 1.4%
3 | CSc1ncnc2c1c(-c1cc3ccccc3o1)cn2[C@@H]1O[C@H](CO)[C@@H](O)[C@H]1O | > 44 | 29.6 | > 44 | 8.03 | inactive | inactive | inactive | inactive | inactive | inactive | inactive | inactive | inactive | inactive | inactive | inactive | 1.93 | 1.21 | > 20 | 70.8 | IC50 (BJ): 67.2 µM; IC50 (HCT-116 [15]): > 20 µM; IC50 (HCT-116 [16]): > 20 µM; IC50 (A549): > 20 µM; IC50 (K562 [17]): > 20 µM; IC50 (K562 [18]): 17.2 µM; IC50 [19]: > 20 µM; IC50 (CCRF-CEM [20]): > 20 µM
